Structures are written as SMILES.

For data set [1], the system named is Rattus norvegicus. In words: Antiinflammatory activity in Wistar rat assessed as inhibition of carrageenan-induced paw edema at 100 mg/kg, po pretreated for 30 mins followed by carrageenan challenge measured after 3 hrs relative to control. The format is functional. A digest of the protocol:
(§1)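 Male Wistar rats (120-150 g), six per group, dosed orally with compound suspended in 1% gum arabic; 30 min later 0.1 mL 1% carrageenan injected sc into hind paw plantar surface. Edema measured at 3 h; percent inhibition calculated against carrageenan-only animals.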
A general note: Carrageenan injected into the paw causes an acute inflammation.

Data set [2] deals with Rattus norvegicus. In words: Antiinflammatory activity in Wistar rat assessed as inhibition of carrageenan-induced paw edema at 50 mg/kg, po pretreated for 30 mins followed by carrageenan challenge measured after 3 hrs relative to control. Format: functional. A digest of the protocol: as §1
Another data set has as its system Mus musculus. In words: Analgesic activity in sc dosed ddY mouse assessed as inhibition of acetic acid-induced abdominal stretching pretreated for 30 mins followed by acetic acid challenge measured for 5 to 20 mins. The format is functional. The note with it: Abdomen. A digest of the protocol: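 Compound suspended in 1% gum arabic, given sc to mice; 30 min later 0.6% acetic acid ip at 0.1 mL/10 g body weight. Mouse counted protected if no stretching from 5 to 20 min after acid; ED50 by Litchfield–Wilcoxon method.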

A short description of data set [3]: Acute toxicity in ip dosed ddY mouse measured after 72 hrs. The format is organism-based. The conditions noted are these: in vivo.
Data set [4] relates to Rattus norvegicus. In words: Antiinflammatory activity in Wistar rat assessed as inhibition of carrageenan-induced paw edema at 25 mg/kg, po pretreated for 30 mins followed by carrageenan challenge measured after 3 hrs relative to control. The format is functional. In short, it runs like this:
as §1

Regarding `Cn1ncc(N2CCOCC2)c(O)c1=O`, in the data set on Rattus norvegicus [1], the inhibition in vivo (usually the change of the read-out against control, counted positive when it falls) at 100 mg/kg worked out at 16.6%. Besides, in the data set with Rattus norvegicus [2], the inhibition in vivo at 50 mg/kg was found to be 8.2%. Also, the ED50 (usually the dose that gives a 50% effect, or the effect in half of the subjects) in the data set with Mus musculus is above 100 mg/kg.

In the case of `CCCCCOc1c(N2CCOCC2)cnn(C)c1=O`, the inhibition in vivo at 100 mg/kg in the data set with Rattus norvegicus [1] was 20.7%. Moreover, the inhibition in vivo at 50 mg/kg in the data set on Rattus norvegicus [2] worked out at 2.4%. The LD50 (as a rule, the dose expected to kill half of the subjects tested) at 72 h in data set [3] came out at 420 mg/kg. Moreover, in the data set on Mus musculus, the ED50 was found to be 29 mg/kg.

Take `CCOc1c(N2CCOCC2)cnn(C(C)C)c1=O`: the inhibition in vivo at 100 mg/kg in the data set on Rattus norvegicus [1] stood at 22.2%. In the data set on Rattus norvegicus [2], the inhibition in vivo at 50 mg/kg was determined as 2.1%. Moreover, the ED50 in the data set on Mus musculus is above 100 mg/kg.

In the case of `CCCCn1ncc(N2CCOCC2)c(OCC)c1=O`, the inhibition in vivo at 100 mg/kg in the data set with Rattus norvegicus [1] came to 18.3%. Moreover, the ED50 with Mus musculus is above 100 mg/kg.

For the compound `Cn1ncc(N2CCOCC2)c(Cl)c1=O`, the inhibition in vivo at 100 mg/kg in the data set on Rattus norvegicus [1] stood at 38.9%. Further, the inhibition in vivo at 50 mg/kg in the data set with Rattus norvegicus [2] is 32.2%. The inhibition in vivo at 25 mg/kg in the data set with Rattus norvegicus [4] turned out to be 15.2%. The compound further displayed an LD50 at 72 h in data set [3] of 75 mg/kg. In addition, in the data set on Mus musculus, the ED50 stood at 35 mg/kg.

For the compound `Cn1ncc(Cl)c(Cl)c1=O`, the inhibition in vivo at 100 mg/kg with Rattus norvegicus [1] turned out to be 23.2%. Moreover, the inhibition in vivo at 50 mg/kg with Rattus norvegicus [2] is -8.9%. Further, the ED50 with Mus musculus was above 100 mg/kg.

Consider `Cn1ncc(O)c(Cl)c1=O`, for which the inhibition in vivo at 100 mg/kg with Rattus norvegicus [1] was -5.8%. Also, in the data set with Mus musculus, the ED50 is above 100 mg/kg.

Take `C/C=C/n1ncc(N2CCOCC2)c(OCC)c1=O`: the inhibition in vivo at 100 mg/kg with Rattus norvegicus [1] stood at 3.1%. Besides, the ED50 in the data set on Mus musculus was above 100 mg/kg.

For `CCCOc1c(N2CCOCC2)cnn(C)c1=O`, in the data set on Rattus norvegicus [1], the inhibition in vivo at 100 mg/kg was found to be 34.9%. Also, the inhibition in vivo at 50 mg/kg with Rattus norvegicus [2] came to 32.4%. Also, the inhibition in vivo at 25 mg/kg in the data set on Rattus norvegicus [4] came to 4.5%. In data set [3], the LD50 at 72 h is 500 mg/kg. Moreover, the ED50 in the data set with Mus musculus was determined as 23 mg/kg.

Turning to `CCOc1c(N(C)C)cnn(C)c1=O`, the inhibition in vivo at 100 mg/kg in the data set with Rattus norvegicus [1] was found to be 49.5%. In addition, in the data set on Rattus norvegicus [2], the inhibition in vivo at 50 mg/kg was found to be 30.7%. The inhibition in vivo at 25 mg/kg in the data set with Rattus norvegicus [4] came to 27.5%. Besides, in data set [3], the LD50 at 72 h is 305 mg/kg. The ED50 with Mus musculus was determined as 86 mg/kg.

Regarding `CCOc1c(N2CCCCC2)cnn(C)c1=O`, the inhibition in vivo at 100 mg/kg with Rattus norvegicus [1] amounted to 14.1%. Also, the inhibition in vivo at 50 mg/kg in the data set with Rattus norvegicus [2] was -5.4%. The ED50 with Mus musculus amounted to 86 mg/kg.

On to `CCCCOc1c(N2CCOCC2)cnn(C)c1=O`, for which the inhibition in vivo at 100 mg/kg with Rattus norvegicus [1] was 28.8%. Besides, the inhibition in vivo at 50 mg/kg in the data set on Rattus norvegicus [2] is -2.8%. The compound further had an LD50 at 72 h in data set [3] of 440 mg/kg. In the data set with Mus musculus, the ED50 worked out at 41 mg/kg.

For the compound `c1ccnnc1` [PYRIDAZINE], in the data set on Rattus norvegicus [1], the inhibition in vivo at 100 mg/kg is -2.4%. Moreover, the ED50 in the data set with Mus musculus was above 100 mg/kg.

Consider `C=CCN(CC=C)c1cnn(C)c(=O)c1OCC`, for which the inhibition in vivo at 100 mg/kg in the data set on Rattus norvegicus [1] worked out at 12.9%. Further, the inhibition in vivo at 50 mg/kg in the data set with Rattus norvegicus [2] was -5.2%. Also, the ED50 with Mus musculus is 82 mg/kg.

As for `CCOc1c(N(CC)CC)cnn(C)c1=O`, in the data set with Rattus norvegicus [1], the inhibition in vivo at 100 mg/kg is 32.5%. Further, the inhibition in vivo at 50 mg/kg in the data set on Rattus norvegicus [2] amounted to 1.7%. Also, the median effective dose (ED50) in the data set with Mus musculus stood at 70 mg/kg.

Regarding `CCOc1c(N2CCOCC2)cnn(CC)c1=O`, the inhibition in vivo at 100 mg/kg with Rattus norvegicus [1] is 58.4%. Moreover, the inhibition in vivo at 50 mg/kg in the data set with Rattus norvegicus [2] was determined as 25.4%. Besides, the inhibition in vivo at 25 mg/kg in the data set with Rattus norvegicus [4] came to 8.3%. Also, the LD50 at 72 h in data set [3] came to 380 mg/kg. Also, the ED50 in the data set on Mus musculus came out at 95 mg/kg.

Take `CCOc1c(N2CCOCC2)cn[nH]c1=O`: the inhibition in vivo at 100 mg/kg in the data set with Rattus norvegicus [1] is 9.2%. Further, in the data set on Mus musculus, the ED50 was above 100 mg/kg.

In the case of `CCOc1c(NC)cnn(C)c1=O`, the inhibition in vivo at 100 mg/kg in the data set on Rattus norvegicus [1] was 31.1%. In addition, in the data set with Rattus norvegicus [2], the inhibition in vivo at 50 mg/kg is 4.5%. For the same compound, the inhibition in vivo at 25 mg/kg in the data set with Rattus norvegicus [4] was -1.1%. Besides, in data set [3], the LD50 at 72 h is 400 mg/kg. In the data set on Mus musculus, the ED50 amounted to 55 mg/kg.

With `CCCNc1cnn(C)c(=O)c1OCC`, the inhibition in vivo at 100 mg/kg in the data set with Rattus norvegicus [1] was 38%. Besides, in the data set with Rattus norvegicus [2], the inhibition in vivo at 50 mg/kg turned out to be 8%. In addition, in the data set on Rattus norvegicus [4], the inhibition in vivo at 25 mg/kg turned out to be 2%. Besides, the ED50 with Mus musculus was 72 mg/kg.

As to `CCCn1ncc(N2CCOCC2)c(OCC)c1=O`, the inhibition in vivo at 100 mg/kg with Rattus norvegicus [1] is 32.4%. The inhibition in vivo at 50 mg/kg with Rattus norvegicus [2] stood at 3.5%. The ED50 with Mus musculus was above 100 mg/kg.

In the case of `CCOc1c(N2CCSCC2)cnn(C)c1=O`, the inhibition in vivo at 100 mg/kg with Rattus norvegicus [1] amounted to 11.8%. Also, the inhibition in vivo at 50 mg/kg in the data set on Rattus norvegicus [2] amounted to 6.2%. In the data set on Mus musculus, the ED50 was above 100 mg/kg.

In the case of `CCCCC1C(=O)N(c2ccccc2)N(c2ccccc2)C1=O` [PHENYLBUTAZONE], the inhibition in vivo at 100 mg/kg with Rattus norvegicus [1] worked out at 40.6%. Also, the inhibition in vivo at 50 mg/kg in the data set on Rattus norvegicus [2] was found to be 35%. Further, the inhibition in vivo at 25 mg/kg in the data set with Rattus norvegicus [4] worked out at 18%. Also, in data set [3], the LD50 at 72 h was determined as 420 mg/kg. Moreover, the ED50 with Mus musculus was above 100 mg/kg.

On to `CC(C)Oc1c(N2CCOCC2)cnn(C)c1=O`, for which the inhibition in vivo at 100 mg/kg with Rattus norvegicus [1] came out at 7.2%. The ED50 in the data set with Mus musculus turned out to be 86 mg/kg.

In the case of `C=CCOc1c(N2CCOCC2)cnn(C)c1=O`, the inhibition in vivo at 100 mg/kg in the data set on Rattus norvegicus [1] amounted to 17.4%. Besides, the inhibition in vivo at 50 mg/kg in the data set with Rattus norvegicus [2] was found to be 5.2%. The ED50 in the data set with Mus musculus was found to be 90 mg/kg.

As for `C=CCn1ncc(N2CCOCC2)c(OCC)c1=O`, the inhibition in vivo at 100 mg/kg in the data set with Rattus norvegicus [1] stood at 23.5%. Moreover, in the data set on Rattus norvegicus [2], the inhibition in vivo at 50 mg/kg is 1.2%. The compound also had an LD50 at 72 h in data set [3] of 550 mg/kg. In addition, the ED50 in the data set with Mus musculus was found to be 18 mg/kg.

Consider `CCOc1c(N2CCCC2)cnn(C)c1=O`, for which the inhibition in vivo at 100 mg/kg in the data set on Rattus norvegicus [1] was 23%. In addition, the inhibition in vivo at 50 mg/kg in the data set with Rattus norvegicus [2] was -2.3%. In addition, the ED50 with Mus musculus is above 100 mg/kg.

For `O=c1cccn[nH]1`, the inhibition in vivo at 100 mg/kg with Rattus norvegicus [1] came out at 6.3%. In addition, the ED50 in the data set with Mus musculus was above 100 mg/kg.

Take `CCOc1ccnn(C)c1=O`: the inhibition in vivo at 100 mg/kg in the data set with Rattus norvegicus [1] is -12.2%. Further, in the data set with Mus musculus, the ED50 is above 100 mg/kg.

For `Cc1c(N(C)C)c(=O)n(-c2ccccc2)n1C` [AMINOPYRINE], the inhibition in vivo at 100 mg/kg in the data set with Rattus norvegicus [1] was determined as 48.2%. Also, in the data set on Rattus norvegicus [2], the inhibition in vivo at 50 mg/kg was 25%. The inhibition in vivo at 25 mg/kg in the data set on Rattus norvegicus [4] is 11%. The same compound displayed an LD50 at 72 h in data set [3] of 420 mg/kg. Moreover, the ED50 in the data set on Mus musculus came out at 46 mg/kg.

Take `Cn1ncc(N2CCOCC2)cc1=O`: the inhibition in vivo at 100 mg/kg with Rattus norvegicus [1] was -5.6%. In addition, the ED50 in the data set with Mus musculus is above 100 mg/kg.

For `CCOc1c(Nc2ccccc2)cnn(C)c1=O`, the inhibition in vivo at 100 mg/kg in the data set with Rattus norvegicus [1] was found to be 4.9%. The ED50 in the data set with Mus musculus came to 36 mg/kg.

As to `CCOc1c(N2CCOCC2)cnn(C)c1=O` [EMORFAZONE], the inhibition in vivo at 100 mg/kg with Rattus norvegicus [1] was determined as 55%. For the same compound, the inhibition in vivo at 50 mg/kg with Rattus norvegicus [2] turned out to be 38.8%. In the data set with Rattus norvegicus [4], the inhibition in vivo at 25 mg/kg was 20.2%. Moreover, the LD50 at 72 h in data set [3] was 700 mg/kg. The ED50 in the data set on Mus musculus was 41 mg/kg.

As for `Cn1ncccc1=O`, the inhibition in vivo at 100 mg/kg in the data set with Rattus norvegicus [1] was 4.5%. The ED50 with Mus musculus stood at 65 mg/kg.

With `CCOc1c(N2CCN(C)CC2)cnn(C)c1=O`, in the data set on Rattus norvegicus [1], the inhibition in vivo at 100 mg/kg stood at 12.3%. Further, the inhibition in vivo at 50 mg/kg in the data set on Rattus norvegicus [2] came out at 10.2%. Also, the ED50 in the data set on Mus musculus is 82 mg/kg.

Take `COc1c(N2CCOCC2)cnn(C)c1=O`: in the data set on Rattus norvegicus [1], the inhibition in vivo at 100 mg/kg was determined as 43.4%. The inhibition in vivo at 50 mg/kg with Rattus norvegicus [2] stood at 23.2%. In addition, in the data set with Rattus norvegicus [4], the inhibition in vivo at 25 mg/kg is 11%. For the same compound, the LD50 at 72 h in data set [3] is 600 mg/kg. Further, the ED50 in the data set with Mus musculus is 72 mg/kg.
